The list is not random: actives were taken first. Their share in the collection is about 5.1%.
ERa SRC1 pot – enhancers of ERα–SRC-1 coactivator binding, primary screen, biochemical, TR-FRET, ERα LBD, low estradiol. TR-FRET ERalpha-LBD/SRC-Cy5 coactivator binding, 2 h; 100 = basal binding, no effect. AID 639, 2007. 86,000 compounds, 1.3% hits. coactivator binding (% of control), % at 25.6 µM. Estrogen receptor (Homo sapiens), P03372; in the data active means activity above about 200%;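 further: binding measured in presence of low estradiol as agonist stimulus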
RORA act – activators of orphan receptor RORA, primary screen, cell-based, luminescence. 65,000 compounds, 1.5% hits. Nuclear receptor ROR-alpha (Homo sapiens), P35398. CHO-K1 Gal4-RORA LBD luciferase reporter; percent increase over mock-subtracted basal signal. activation, % at 10 µM;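 active means activation above the mean of all tested compounds plus 3 SD, cut at about 49% in these data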
ERa SRC1 inh – ERα–SRC-1 coactivator interaction inhibitors, primary screen, biochemical, TR-FRET, ERα LBD, estradiol-bound | Estrogen receptor (Homo sapiens), P03372 | TR-FRET ER-alpha LBD / SRC-1 peptide | inhibition, % at 25.6 µM | 86,000 compounds, 1.7% hits; in the data active means inhibition above about 50%
BAP1 block – inhibitors of BAP1 deubiquitinase, primary screen, biochemical, Ub-AMC fluorescence, kinetic. recombinant BAP1, Ub-AMC hydrolysis fluorescence kinetic; active compounds read low. Ubiquitin carboxyl-terminal hydrolase BAP1 (Homo sapiens), Q92560. calls only at 20 µM. 72,000 compounds, 0.48% hits;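 active means activity remaining at or below 50% of control, provided the compound also passes the data quality filters; inactive means the rest, including low values that fail the filters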
SF1 activator – activators of human SF-1, primary screen, cell-based, CHO-K1, Gal4-SF-1 LBD, luciferase luminescence | activation, % at 10 µM | 65,000 compounds, 1.9% hits | Steroidogenic factor 1 (Homo sapiens), Q13285 | CHO-K1 Gal4-SF-1 LBD luciferase reporter; % increase over DMSO SF-1-specific signal;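 active means activation above the mean activation of all tested compounds plus 3 SD, cut at about 50% in these data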
Target sequence (Q13285 whole entry, looked up, the tested form may be a part): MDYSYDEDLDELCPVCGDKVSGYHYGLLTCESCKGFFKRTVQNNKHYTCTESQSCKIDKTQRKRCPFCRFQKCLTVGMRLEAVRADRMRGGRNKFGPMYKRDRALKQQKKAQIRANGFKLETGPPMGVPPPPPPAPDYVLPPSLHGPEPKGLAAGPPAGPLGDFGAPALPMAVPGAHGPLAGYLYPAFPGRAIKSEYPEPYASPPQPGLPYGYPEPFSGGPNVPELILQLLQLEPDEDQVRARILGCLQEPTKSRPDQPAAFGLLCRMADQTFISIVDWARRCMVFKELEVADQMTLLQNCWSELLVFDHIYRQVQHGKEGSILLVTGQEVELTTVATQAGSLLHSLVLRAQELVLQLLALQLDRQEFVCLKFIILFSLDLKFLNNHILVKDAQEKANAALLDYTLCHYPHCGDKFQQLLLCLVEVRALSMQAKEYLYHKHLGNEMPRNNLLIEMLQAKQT
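Assay system: CHO-K1 cells co-transfected with Gal4 DBD–human SF-1 LBD, 5xGal4 luciferase reporter; doses: 10 µM only; incubation: 20 h compound exposure at 37 °C after 1 h cell settling; signal: luciferase light emission; evaluation: percent activation versus DMSO; repeats: one test per compound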
ERb SRC1 inh – inhibitors of ERβ-SRC1 coactivator interaction, primary screen, biochemical, TR-FRET, ERβ LBD, SRC-1 peptide; AID 633, 2007; inhibition, % at 25.6 µM; 86,000 compounds, 1.3% hits; TR-FRET ER-beta LBD / SRC1-Cy5 peptide binding; receptor agonist-loaded with 1 µM estradiol;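 active means compounds whose percent inhibition of the receptor-coactivator binding signal exceeds about 50% in the single-dose screen, limit read from the data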
Numbers stand for hits; [ ] = dose if it differs, or a comment.

`Cc1cccc(N=c2oc3ccccc3cc2-c2nc3ccccc3[nH]2)c1` gave BAP1 block inactive.
For Cc1cccc(NC(=O)c2cnc3scc(C)n3c2=O)c1 the results were ERa SRC1 pot 336[fluorescence artefact?], RORA act 50, ERa SRC1 inh inactive, BAP1 block inactive, SF1 activator inactive and ERb SRC1 inh inactive.
Screening O=C(Nc1ccc([N+](=O)[O-])cc1)/C(=C/c1cccc([N+](=O)[O-])c1)NC(=O)C1CCCCC1 returned ERa SRC1 pot inactive, ERa SRC1 inh inactive and ERb SRC1 inh inactive.
Screening COc1ccc2c(c1)CCc1c(C(=O)NC3CCCCC3)noc1-2 returned ERa SRC1 pot inactive, RORA act inactive, ERa SRC1 inh inactive, BAP1 block inactive, SF1 activator 54.1 and ERb SRC1 inh inactive.
For Cc1cc(C)n(-c2ccc(C(=O)NC3=NCCS3)cc2)n1 the results were ERa SRC1 pot inactive, RORA act 51.4, ERa SRC1 inh inactive, BAP1 block inactive, SF1 activator inactive and ERb SRC1 inh inactive.
`COc1ccc(-n2nc(C(=O)NCc3ccco3)c3ccccc3c2=O)cc1` gave ERa SRC1 pot inactive, ERa SRC1 inh inactive and ERb SRC1 inh inactive.
`O=C(CNC(=O)c1ccccc1C(=O)O)c1ccccc1` gave ERa SRC1 pot inactive, RORA act inactive, ERa SRC1 inh inactive, BAP1 block inactive, SF1 activator 56 and ERb SRC1 inh inactive.
For CC(C)OC(=O)c1ccc(NC(=O)C2C3CC4OC(=O)C2C4C3)cc1 (configuration not stated) the results were ERa SRC1 pot inactive, RORA act inactive, ERa SRC1 inh inactive, BAP1 block inactive, SF1 activator 56 and ERb SRC1 inh inactive.
`Cn1c(C(=O)NC2CCCCCC2)cc2c(=O)n(C)c3ccccc3c21` gave ERa SRC1 pot 223.3[fluorescence artefact?], RORA act inactive, ERa SRC1 inh inactive, BAP1 block inactive, SF1 activator inactive and ERb SRC1 inh inactive.
CCOc1ccc2cc(C#N)c(SCC(=O)N3CCOCC3)nc2c1 was read as ERa SRC1 pot inactive, RORA act 56, ERa SRC1 inh inactive, SF1 activator inactive and ERb SRC1 inh inactive.
For COc1cccc(-c2nc(CS(=O)(=O)CC(=O)Nc3cc(C)ccc3C)c(C)o2)c1 the results were ERa SRC1 pot 213.8[fluorescence artefact?], RORA act inactive, ERa SRC1 inh inactive, BAP1 block inactive, SF1 activator inactive and ERb SRC1 inh inactive.
Brc1ccc2nc(Nc3ccccn3)nc(-c3ccccc3)c2c1 was read as BAP1 block inactive.
CCOc1ncccc1C(=O)OCC(=O)c1c(N)n(C)c(=O)n(C)c1=O was read as ERa SRC1 pot inactive, RORA act inactive, ERa SRC1 inh inactive, SF1 activator inactive and ERb SRC1 inh inactive.
`COC(=O)c1ccc(Oc2cc(C)nc(SC)n2)cc1` gave ERa SRC1 pot inactive, RORA act 57.6, ERa SRC1 inh inactive, SF1 activator 70.8 and ERb SRC1 inh inactive.
Screening CCOC(=O)C1=C(C)Nc2nnnn2C1c1ccc(OC(=O)c2ccccc2)cc1 (configuration not stated) returned BAP1 block inactive.
Screening O=C(c1cccc(S(=O)(=O)NC2CCCCCC2)c1)N1CCCc2ccccc21 returned BAP1 block inactive.
Screening COc1ccc2cc3cc(C(=O)Nc4ccc5c(c4)OCO5)oc3nc2c1 returned ERa SRC1 pot inactive, RORA act inactive, ERa SRC1 inh inactive, BAP1 block inactive, SF1 activator inactive and ERb SRC1 inh inactive.
C=CCNc1nc(N2CCOCC2)nc(N2CCOCC2)n1 was read as ERa SRC1 pot inactive, ERa SRC1 inh inactive and ERb SRC1 inh inactive.
Screening Cc1cccc(NC(=O)c2ccc(Cl)cc2)n1 returned BAP1 block inactive.

High-throughput results deposited in PubChem by several laboratories.
